Measurements reported in ChEMBL document CHEMBL1147981, “Small molecule activators of SIRT1 as therapeutics for the treatment of type 2 diabetes” (Nature, 2007).
pEC50: −log10 of the molar value. The source made the active and inactive calls. The rule behind the calls is not given here.

How the values were obtained:
[1] = system: Rattus norvegicus; assay: Increase in insulin-induced glucose disposal rate into skeletal muscle in po dosed Zucker fa/fa rat relative to control; format: functional
[2] = molecular target: T1, NAD-dependent protein deacetylase sirtuin-3, mitochondrial (Homo sapiens, UniProt Q9NTG7); assay: Activation of SIRT3 by mass spectrometry assay
T1 sequence (Q9NTG7 whole entry): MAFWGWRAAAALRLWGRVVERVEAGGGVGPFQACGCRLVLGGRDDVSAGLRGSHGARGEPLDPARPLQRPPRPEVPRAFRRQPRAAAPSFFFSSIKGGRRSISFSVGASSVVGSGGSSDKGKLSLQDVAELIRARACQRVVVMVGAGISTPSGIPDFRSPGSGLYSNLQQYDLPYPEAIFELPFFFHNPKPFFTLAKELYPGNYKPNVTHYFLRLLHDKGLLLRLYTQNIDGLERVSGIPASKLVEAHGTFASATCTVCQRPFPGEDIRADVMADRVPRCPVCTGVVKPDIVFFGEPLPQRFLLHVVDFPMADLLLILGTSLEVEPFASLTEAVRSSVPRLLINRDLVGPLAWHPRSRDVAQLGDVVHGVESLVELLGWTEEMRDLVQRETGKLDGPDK

[3] = molecular target: T2, NAD-dependent protein deacetylase sirtuin-1 (Homo sapiens) (UniProt Q96EB6); assay: Activation of human SIRT1-B (172-664) construct by mass spectrometry assay relative to control
T2 sequence (whole entry): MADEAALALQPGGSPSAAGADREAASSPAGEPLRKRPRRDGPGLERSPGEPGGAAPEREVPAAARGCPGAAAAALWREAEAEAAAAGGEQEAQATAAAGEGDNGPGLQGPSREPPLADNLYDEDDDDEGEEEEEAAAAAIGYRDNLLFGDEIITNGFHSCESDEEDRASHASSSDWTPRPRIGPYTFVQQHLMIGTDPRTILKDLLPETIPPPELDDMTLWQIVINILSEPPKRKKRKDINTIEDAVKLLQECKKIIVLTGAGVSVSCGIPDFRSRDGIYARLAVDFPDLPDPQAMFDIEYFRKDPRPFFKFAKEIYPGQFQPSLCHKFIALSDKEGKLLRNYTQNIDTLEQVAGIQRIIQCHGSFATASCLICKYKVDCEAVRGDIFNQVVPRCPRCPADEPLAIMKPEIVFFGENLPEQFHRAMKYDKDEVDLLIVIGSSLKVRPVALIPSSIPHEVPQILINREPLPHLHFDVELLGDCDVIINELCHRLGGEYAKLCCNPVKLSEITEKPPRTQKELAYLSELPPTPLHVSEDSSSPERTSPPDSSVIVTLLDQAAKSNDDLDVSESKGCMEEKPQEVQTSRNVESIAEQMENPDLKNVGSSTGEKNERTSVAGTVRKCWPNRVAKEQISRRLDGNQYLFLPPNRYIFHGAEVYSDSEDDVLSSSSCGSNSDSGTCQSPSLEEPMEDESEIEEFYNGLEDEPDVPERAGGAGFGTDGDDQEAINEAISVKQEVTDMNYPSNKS

[4] = molecular target: T2, NAD-dependent protein deacetylase sirtuin-1 (Homo sapiens); assay: Activation of human SIRT1-G (235-664) construct by mass spectrometry assay relative to control
[5] = system: Rattus norvegicus; assay: Reduction of blood insulin level in po dosed Zucker fa/fa rat after 3 weeks by glucose tolerance test; format: functional
Procedure, shortened: (§1)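 On day 26 of daily oral dosing, fa/fa Zucker rats fasted 5 h, then gavaged with 1 g/kg dextrose; tail-vein glucose at 0, 15, 30, 60, 90 min; plasma for insulin at 0, 15, 30, 60 min.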

[6] = system: Mus musculus; assay: Reduction of hyperinsulinemia in DIO C57BL/6 mouse model at 100 mg/kg, po after 4 weeks; format: functional, organism-based; design: dose 100 mg/kg
[7] = molecular target: T2, NAD-dependent protein deacetylase sirtuin-1 (Homo sapiens); assay: Activation of human SIRT1-C construct by mass spectrometry assay relative to control
[8] = system: Rattus norvegicus; assay: Increase in glucose disposal rate in po dosed Zucker fa/fa rat relative to control; format: functional
Procedure, shortened: (§2)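 Cannulated 10-week-old fa/fa Zucker rats, unrestrained. D-[3-3H]glucose prime 7.5 μCi, then infused at 0.167 μCi/min; basal samples at -10 and 0 min for hepatic glucose production. From 0 min, insulin at 25 mU/kg/min plus variable 50% dextrose infusion; plasma insulin and FFA at 0 and 120 min.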

[9] = Terminal half life in Sprague-Dawley rat at 100 mg/kg/day, po; format: ADME, organism-based; design: route oral; details: in vivo
[10] = molecular target: T2, NAD-dependent protein deacetylase sirtuin-1 (Homo sapiens); assay: Activation of SIRT1 in human U2OS cells assessed as decrease in p53 deacetylation level at 0.10 uM; format: cell-based
Procedure, shortened: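 U-2 OS cells seeded 1.5 × 10⁴/well; compounds in DMSO added after 24 h, then doxorubicin 1 μg/ml final to induce p53. Fixed, permeabilized, immunostained for Ac-Lys382-p53 and beta-tubulin, infrared scan; background-corrected acetyl signal normalized to tubulin, then to vehicle as % acetylated p53. Replicate plates co-treated with a SIRT1-specific inhibitor.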

[11] = molecular target: T2, NAD-dependent protein deacetylase sirtuin-1 (Homo sapiens); assay: Activation of human SIRT1-A (156-664) construct by mass spectrometry assay relative to control
[12] = system: Rattus norvegicus; assay: Increase in insulin sensitivity in po dosed Zucker fa/fa rat assessed as hepatic glucose production relative to control; format: functional, organism-based; procedure, shortened: as §2
[13] = molecular target: T2, NAD-dependent protein deacetylase sirtuin-1 (Homo sapiens); assay: Activation of human SIRT1-D (219-664) construct by mass spectrometry assay relative to control
[14] = system: Mus musculus; assay: Reduction of glucose levels in DIO C57BL/6 mouse model at 100 mg/kg, po during insulin tolerance test; format: functional, organism-based; design: dose 100 mg/kg
Procedure, shortened: (§3)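 Male C57BL/6 mice, started at nine weeks, fed 60%-fat diet until mean weight ~40 g; 6-10 per group; once-daily oral gavage in 2% HPMC + 0.2% DOSS. Fed glucose at 2, 4, 6, 8, 10 weeks; IPGTT after 5 weeks; ITT after 10 weeks. One-way ANOVA with Dunnett's test vs control, p<0.05.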

[15] = system: Mus musculus; assay: Reduction of fasting blood glucose in DIO C57BL/6 mouse model at 100 mg/kg, po assessed as glucose level by glucose tolerance test; format: functional; procedure, shortened: as §3
[16] = system: Rattus norvegicus; assay: Reduction of blood glucose level in po dosed Zucker fa/fa rat assessed as glucose level after 3 weeks by glucose tolerance test; format: functional; procedure, shortened: as §1
[17] = Terminal half life in C57BL/6 mouse at 100 mg/kg/day, po; format: ADME, organism-based; design: route oral; details: in vivo
Procedure, shortened: (§4)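 Oral gavage in 2% HPMC + 0.2% DOSS (hydrochloride salt) to male C57BL/6 mice, 18-22 g, 3 per dose group per time point; blood taken at 5, 30, 120 and 360 min after dosing after CO2 sacrifice; plasma drug levels measured.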

[18] = system: Rattus norvegicus; assay: Increase in adipose insulin sensitivity in po dosed Zucker fa/fa rat assessed as plasma free fatty acid level relative to control; format: functional; procedure, shortened: as §2
[19] = molecular target: T2, NAD-dependent protein deacetylase sirtuin-1 (Homo sapiens); assay: Activation of human SIRT1-F (230-664) construct by mass spectrometry assay relative to control
[20] = molecular target: T2, NAD-dependent protein deacetylase sirtuin-1 (Homo sapiens); assay: Activation of human SIRT1 assessed as decrease in Km of enzyme for acetylated peptide substrate by mass spectrometry assay
[21] = system: Rattus norvegicus; assay: Increase in glucose infusion rate required to maintain euglycaemia in po dosed Zucker fa/fa rat relative to control; format: functional; procedure, shortened: as §2
[22] = system: Mus musculus; assay: Reduction of blood glucose level in diabetic Lep ob/ob mouse model at 100 mg/kg, po after 1 week; format: functional, organism-based; design: dose 100 mg/kg
Procedure, shortened: (§5)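 ob/ob mice received at 6 weeks, kept on 60%-fat diet from at least one week before study; ~40-45 g; grouped by body weight and glucose; once-daily oral gavage in 2% HPMC + 0.2% DOSS. One-way ANOVA with Dunnett's test vs control, p<0.05.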

[23] = AUC in C57BL/6 mouse at 100 mg/kg/day, po; format: ADME, organism-based; design: route oral; details: plasma; procedure, shortened: as §4
[24] = Bioavailability in Sprague-Dawley rat administered at 10 mg/kg, iv; format: ADME, organism-based; details: in vivo
[25] = species: Rattus norvegicus; assay: Reduction in hepatic gluconeogenesis in Zucker fa/fa rat assessed as glucose response by pyruvate tolerance test relative to control; format: functional, organism-based
Procedure, shortened: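 Day 22 of daily oral dosing in fa/fa Zucker rats: after overnight fast, sodium pyruvate 1 g/kg ip in 0.9% NaCl; tail-vein glucose at 0, 30, 40, 50, 60 and 90 min.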

[26] = Bioavailability in C57BL/6 mouse at 100 mg/kg/day, po; format: ADME, organism-based; details: in vivo
Procedure, shortened: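 Male C57BL/6 mice (18-22 g, 3 per group per time point). Oral dosing by gavage in 2% HPMC + 0.2% DOSS, compared with tail-vein iv dosing in 10% ethanol/40% PEG/50% water.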

[27] = molecular target: T2, NAD-dependent protein deacetylase sirtuin-1 (Homo sapiens); assay: Activation of human SIRT1 expressed in Escherichia coli BL21 by mass spectrometry assay
[28] = system: Mus musculus; assay: Increase in mitochondrial capacity in DIO C57BL/6 mouse model assessed as citrate synthase activity at 100 mg/kg, po after 10 weeks; format: functional; details: in the assay text read “after 11 weeks” for “after 10 weeks”
Procedure, shortened: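 Citrate synthase activity in gastrocnemius and epididymal white adipose tissue after 11 weeks of daily oral dosing in high-fat-fed C57BL/6 mice; five mice per group closest to the group's mean fasting glucose were selected.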

[29] = molecular target: T2, NAD-dependent protein deacetylase sirtuin-1 (Homo sapiens); assay: Activation of human SIRT1-E (225-664) construct by mass spectrometry assay relative to control
[30] = species: Mus musculus; assay: Reduction of insulin level in chow-fed C57BL/6 mouse; format: functional, organism-based
[31] = system: Mus musculus; assay: Effect on body weight in diabetic Lep ob/ob mouse model at 100 mg/kg, po; format: functional, organism-based; design: dose 100 mg/kg; procedure, shortened: as §5
[32] = molecular target: T2, NAD-dependent protein deacetylase sirtuin-1 (Homo sapiens); assay: Activation of human SIRT1-H (240-664) construct by mass spectrometry assay relative to control
[33] = molecular target: T3, NAD-dependent protein deacetylase sirtuin-2 (Homo sapiens, UniProt Q8IXJ6); assay: Activation of SIRT2 by mass spectrometry assay
T3 sequence (Q8IXJ6 whole entry): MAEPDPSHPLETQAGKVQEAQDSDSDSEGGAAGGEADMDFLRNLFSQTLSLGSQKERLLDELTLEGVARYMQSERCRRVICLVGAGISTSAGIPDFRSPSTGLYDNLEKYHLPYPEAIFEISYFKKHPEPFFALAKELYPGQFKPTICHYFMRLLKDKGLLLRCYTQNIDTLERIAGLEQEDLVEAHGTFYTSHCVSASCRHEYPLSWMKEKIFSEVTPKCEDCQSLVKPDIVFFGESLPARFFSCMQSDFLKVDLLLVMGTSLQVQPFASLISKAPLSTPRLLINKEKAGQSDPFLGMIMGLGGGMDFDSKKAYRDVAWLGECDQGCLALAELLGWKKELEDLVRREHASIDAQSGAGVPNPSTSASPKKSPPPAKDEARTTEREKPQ

[34] = AUC in Sprague-Dawley rat at 100 mg/kg/day, po; format: ADME, organism-based; design: route oral; details: plasma

Compound: O=C(Nc1ccccc1-c1cn2c(CN3CCNCC3)csc2n1)c1cnc2ccccc2n1
- Activity [1]: 55%
- pEC50 [2]: < 3.52
- Activity [3]: 5.8
- Activity [4]: 1.9
- Activity [5]: 25 ng/min/dL
- Activity [6]: Active
- Activity [7]: 5.6
- Activity [8]: 20%
- half-life [9]: 8.4 h
- Activity [10]: Active
- Activity [11]: 5.9
- Activity [12]: Active
- Activity [13]: 1.3
- Activity [14]: Active
- Activity [15]: 462 mg/h/dL
- Activity [16]: 2490 mg/min/dL
- half-life [17]: 5 h
- Activity [18]: 40%
- Activity [19]: 1.5
- Activity [20]: Active
- Activity [21]: 35%
- Activity [22]: Active
- AUC [23]: 7890 ng·h/mL
- bioavailability [24]: 25%
- Activity [25]: Active
- bioavailability [26]: 50%
- Activity [27]: 781%
- Activity [28]: 15%
- Activity [29]: 1.6
- Activity [30]: inactive
- Activity [31]: inactive
- Activity [32]: 2
- pEC50 [33]: 4.43
- AUC [34]: 3710 ng·h/mL
